Source: PubChem (several laboratories)
proKLK7 act – activates the human kallikrein-7 zymogen. purified proKLK7, EDANS-DABCYL substrate fluorescence; 100% is mature enzyme control, 0% vehicle. activation, % at 7 µM. 370,000 compounds, 0.9% hits. AID 652039;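 active means activation above the mean of all tested compounds plus 3 SD, computed per campaign excluding outliers beyond control limits, cut at about 13% in these data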
ADAM17 inh – inhibitors of human ADAM17. recombinant ADAM17, EDANS/DABCYL FRET peptide cleavage. inhibition, % at 6.95 µM. 370,000 compounds, 0.83% hits. AID 720648;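 active means inhibition above the mean of compounds lying between control limits plus 3 SD, set per campaign, cut at about 8.5% in these data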
Target sequence (P78536 215-824 limits assumed): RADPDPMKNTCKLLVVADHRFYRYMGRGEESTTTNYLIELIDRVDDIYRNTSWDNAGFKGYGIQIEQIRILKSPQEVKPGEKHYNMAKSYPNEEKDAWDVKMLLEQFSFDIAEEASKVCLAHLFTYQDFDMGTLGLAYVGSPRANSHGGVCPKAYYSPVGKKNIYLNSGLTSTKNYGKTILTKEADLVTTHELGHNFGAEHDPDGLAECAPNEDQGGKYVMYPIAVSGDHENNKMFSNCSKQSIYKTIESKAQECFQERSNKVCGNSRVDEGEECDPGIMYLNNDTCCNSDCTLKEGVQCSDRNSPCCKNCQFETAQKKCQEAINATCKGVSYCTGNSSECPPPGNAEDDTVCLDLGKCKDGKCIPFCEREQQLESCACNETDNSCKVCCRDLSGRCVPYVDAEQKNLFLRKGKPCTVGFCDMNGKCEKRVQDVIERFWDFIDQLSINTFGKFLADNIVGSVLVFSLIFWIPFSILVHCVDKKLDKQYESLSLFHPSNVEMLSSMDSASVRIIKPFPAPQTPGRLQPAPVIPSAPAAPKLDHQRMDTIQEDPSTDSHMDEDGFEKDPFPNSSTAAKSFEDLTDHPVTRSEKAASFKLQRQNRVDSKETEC
NR2E3 ag-1 – agonists of human nuclear receptor NR2E3 | GST-NR2E3/biotin-RetCOR TR-FRET, 1536-well | inhibition of corepressor binding, % at 4.78 µM | 320,000 compounds, 0.12% hits;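 active means percent inhibition above the cutoff of mean plus 3 SD of all tested compounds, set per screening campaign, cut at about 20% in these data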
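Format: 1536-well format; test system: GST-NR2E3 and biotin-RetCOR proteins; read-out basis: percent inhibition of TR-FRET ratio; timing: 5 h incubation at 4 °C; detection: time-resolved FRET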
JMJD2C inh – inhibitors of human GASC-1 (JMJD2C) demethylase; GST-JMJD2C(1-420) H3K9me3 demethylation, DELFIA europium; AID 2099; 330,000 compounds, 0.069% hits; inhibition, % at 2.35 µM;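 active means more than half of a compound's replicate wells show inhibition beyond 50%, single wells judged on their own value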;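 further: signal counts dimethyl H3K9 product captured on neutravidin plate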
NR2E3 ag-2 – agonists of human NR2E3 nuclear receptor. inhibition of corepressor binding, % at 3.98 µM. AID 602229. Q9Y5X4. CHO-S Gal4-NCOR/VP16-NR2E3 two-hybrid, luciferase. 360,000 compounds, 0.35% hits;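 active means inhibition above the mean of all tested compounds plus 3 SD, cut at about 70% in these data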;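 further: higher means lower luciferase signal from less NR2E3 corepressor binding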
ADAM10 inh – inhibitors of human ADAM10 | O14672 | recombinant ADAM10, EDANS/DABCYL FRET peptide cleavage, 3 h | inhibition, % at 7 µM | 370,000 compounds, 0.62% hits;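 active means inhibition above a per-campaign cutoff equal to the mean of compounds falling between control-based bounds plus 3 SD, cut at about 20% in these data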
NR2E3 ag confirm – NR2E3 agonism confirmed in two-hybrid assay. shares compounds with NR2E3 ag-2. CHO-S mammalian two-hybrid NR2E3-NCOR, luciferase luminescence. inhibition, % at 3.98 µM. 2,300 compounds, 51% hits;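 active means average inhibition above a cutoff equal to the mean inhibition of all tested compounds plus one SD, cut at about 70% in these data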
GAL4-VP16 luc – reduces GAL4-VP16 reporter signal in NR2E3 counterscreen | CHO-S GAL4-VP16 luciferase reporter, luminescence | 2,300 compounds, 29% hits | shares compounds with NR2E3 ag-2 | inhibition, % at 3.98 µM;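 active means mean inhibition above a cutoff equal to the average over all tested compounds plus one standard deviation, cut at about 70% in these data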;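 further: luciferase from a UAS reporter driven by GAL4-VP16 transactivation; higher means less reporter light so more repression of VP16 activity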
Large screens that a line does not name were inactive (follow-up assays come after a bar, where shown); ! = not active in a repeat. The list is not random: actives were taken first. Their share in the collection is about 2.5%.

O=C1NC[C@H](c2ccccc2)OC(=O)[C@@H](Cc2ccc(F)cc2)C/C=C\C[C@H]1CC(=O)N(CCO)Cc1ccccc1	none (no result: NR2E3 ag-1) | NR2E3 ag confirm inactive | GAL4-VP16 luc inactive
O=C(NCc1ccc2c(c1)OCO2)c1ccco1	none
CCOC(=O)C(=O)NNc1ccc(C)cc1	none | NR2E3 ag confirm inactive | GAL4-VP16 luc inactive
COc1ccc(C2C(C(=O)N3CCCCC3C)CC(=O)N2c2ccc(OC)cc2)cc1 (stereo unspecified)	none (no result: NR2E3 ag-1, JMJD2C inh, NR2E3 ag-2)
O=C(NCCCCCCNC(=O)c1ccccc1O)c1ccccc1O	none | NR2E3 ag confirm 88 | GAL4-VP16 luc inactive
COc1ccccc1C(=O)N1CCN(CCNC(=O)C(=O)Nc2ccc(Br)c(C)c2)CC1	none | NR2E3 ag confirm inactive | GAL4-VP16 luc inactive
CCc1ccc(C2C3=C(CCCC3=O)OC3=C2C(=O)CCC3)cc1	none
NS(=O)(=O)c1ccc(CCNC(=O)C(=O)NCC2OCCN2S(=O)(=O)c2ccc(F)cc2)cc1 (stereo unspecified)	none
CCN(CC)CCCNc1ncnc2ccccc12	none
COc1cc(NC(=O)c2cccc3c(-c4cccnc4)coc23)cc(OC)c1OC	none (no result: NR2E3 ag-1, JMJD2C inh) | NR2E3 ag confirm inactive | GAL4-VP16 luc inactive
Cc1cccc(C(=O)OCC(=O)NCCNC(=O)COC(=O)c2cccc(C)c2C)c1C	none
Cn1c(Cc2cccs2)nnc1SCC(=O)Nc1ccc(OCc2ccccc2)cc1	none (no result: NR2E3 ag-1, JMJD2C inh, NR2E3 ag-2)
COc1ccc(NS(=O)(=O)c2ccc(N3CCCCC3)c(N)c2)cc1	NR2E3 ag-2 92 | NR2E3 ag confirm 95 | GAL4-VP16 luc 86
C=CS(=O)(=O)c1ccc(Oc2ccc(S(=O)(=O)C=C)cc2)cc1	NR2E3 ag-2 91 | NR2E3 ag confirm inactive | GAL4-VP16 luc inactive
COc1cc(C2C(C(=O)c3ccco3)=C(O)C(=O)N2Cc2ccccc2)ccc1O (stereo unspecified)	none
COCCn1c(C)cc(C(=O)CSc2nnnn2C2CCCC2)c1C	none | NR2E3 ag confirm inactive | GAL4-VP16 luc inactive
CC(C)NC(=O)CN1C(=O)CSc2ccc(S(=O)(=O)N3CCCC3)cc21	none
CC(C)(C)N(Cc1ccccc1)C(=O)COC(=O)CCN1C(=O)C2CC=CCC2C1=O (stereo unspecified)	none (no result: NR2E3 ag-1, JMJD2C inh)
CC(=O)Nc1ccc(S(=O)(=O)Nc2nc3ccccc3nc2Nc2ccccc2)cc1	none
N#Cc1ccc(S(=O)(=O)N2CCN(Cc3cccs3)CC2)cc1	none
Clc1cccc(Cl)c1CON/C=N/c1ncnc2sccc12	none | NR2E3 ag confirm inactive | GAL4-VP16 luc inactive
Cc1ccc(OC(C)C(=O)Nc2ccncc2)cc1 (stereo unspecified)	none
CCCCOc1ccc(S(=O)(=O)Nc2cccnc2)cc1	NR2E3 ag-2 94 | NR2E3 ag confirm 90 | GAL4-VP16 luc 74
CN(C)C(=O)Cn1cc(S(=O)(=O)Cc2ccccc2)c2ccccc21	none
C/C=C/c1cccc(-c2nc(C(=O)N3CCCCC3)cc3c2[C@H](CCO)N(C(=O)NC(C)C)C3)c1	none (no result: NR2E3 ag-1, JMJD2C inh)
Nc1cc(S(=O)(=O)Nc2ccccc2Cl)ccc1N1CCCCC1	NR2E3 ag-2 70 (no result: NR2E3 ag-1) | NR2E3 ag confirm 83 | GAL4-VP16 luc inactive
CCOc1ccc(-c2cccc(NS(=O)(=O)c3cc([N+](=O)[O-])ccc3Cl)c2)nn1	none | NR2E3 ag confirm inactive | GAL4-VP16 luc inactive
CCC(CC)C(C(=O)NCc1ccccc1)N1CCN(C(=O)C2CCCO2)CC1 (stereo unspecified)	none (no result: NR2E3 ag-1, JMJD2C inh, NR2E3 ag-2)
CC[C@@H]1CCC[C@@H](O)[C@@H](C)C(=O)O[C@H](C)[C@@H](C)C/C=C(C)/C(OC)=C\C(=O)N(C)C([C@@H](C)CC)C(=O)N(C)[C@@H](C(C)C)C(=O)N(C)[C@@H](COC)C(=O)N2CCC[C@H]2C(=O)N(C)[C@@H](C(C)C)C(=O)N2CCC[C@H]2C(=O)O1 (stereo partly specified)	NR2E3 ag-2 97 (no result: NR2E3 ag-1, JMJD2C inh) | NR2E3 ag confirm 98 | GAL4-VP16 luc 91
Cc1cc(C(=O)NC2CCCc3c2cnn3-c2cccc(C)c2C)n(C)n1 (stereo unspecified)	NR2E3 ag-2 110 | NR2E3 ag confirm 98 | GAL4-VP16 luc 91
COc1ccc(Nc2nc(-c3cccs3)cs2)c(OC)c1	none
COc1ccc(CNC(=O)c2sc(=O)n(Cc3ccc(-c4ccccc4)cc3)c2C)cc1OC	none (no result: NR2E3 ag-1, JMJD2C inh) | NR2E3 ag confirm 72 | GAL4-VP16 luc inactive
Cc1ccc(C(C)C)c(OCC(=O)N/N=C/c2cccn2C)c1	none
COCc1cccc(-c2cc(C(=O)OC)c3n(c2=O)CCC3)c1	none (no result: NR2E3 ag-1, JMJD2C inh, NR2E3 ag-2)
COc1ccc(-c2csc(NC(=O)C3CCN(c4ncnc5sc(C)c(C)c45)CC3)n2)cc1OC	NR2E3 ag-2 78 | NR2E3 ag confirm 74 | GAL4-VP16 luc 79
Cc1occc1C(=O)Nc1ccccc1C(=O)O	none
CCn1nc(C)cc1C(=O)NC1CCCc2c1cnn2-c1ccc(C)c(C)c1 (stereo unspecified)	none | NR2E3 ag confirm inactive | GAL4-VP16 luc inactive
CC(C)(C)c1ccc(C(=O)Nc2ccc(CC(=O)O)cc2)o1	none | NR2E3 ag confirm inactive | GAL4-VP16 luc inactive
CCN1C(=O)c2cccc3c(S(=O)(=O)Nc4ccccc4)ccc1c23	none (no result: proKLK7 act, ADAM17 inh, ADAM10 inh)
CC(Oc1ccc(Br)cc1)C(=O)Nc1nc(-c2ccccn2)cs1 (stereo unspecified)	NR2E3 ag-2 76 | NR2E3 ag confirm inactive | GAL4-VP16 luc inactive
CSc1cccc(NS(=O)(=O)c2ccc(-c3coc(C)n3)cc2)c1	NR2E3 ag-2 93 | NR2E3 ag confirm 77 | GAL4-VP16 luc inactive
COc1cc(NC(=O)c2ccc(-c3cnn(C)c3)c3ccoc23)cc(OC)c1OC	none (no result: NR2E3 ag-1, JMJD2C inh)
Nc1cc(S(=O)(=O)c2ccc(N3CCCCC3)c(N)c2)ccc1N1CCCCC1	NR2E3 ag-2 94 (no result: NR2E3 ag-1, JMJD2C inh) | NR2E3 ag confirm 95 | GAL4-VP16 luc 84
Cc1oc2ccc(NS(=O)(=O)c3cccc4cccnc34)cc2c1C(=O)OC(C)C	none
COC(=O)c1cc(-c2ccc(C)c3ccccc23)c(=O)n2c1CCC2	none (no result: NR2E3 ag-1, JMJD2C inh, NR2E3 ag-2)
OCCCCCNc1ncnc2ccccc12	NR2E3 ag-2 79 | NR2E3 ag confirm inactive | GAL4-VP16 luc inactive
CC(C)(C)NCC(=Cc1ccccc1)C(=O)c1ccccc1	NR2E3 ag-2 87 (no result: NR2E3 ag-1, JMJD2C inh) | NR2E3 ag confirm 83 | GAL4-VP16 luc inactive
CCOC(=O)[C@]12CCC=C1N(Cc1cccc3ccccc13)C(=O)[C@H](CC(=O)NCCCCc1ccccc1)C2	none (no result: NR2E3 ag-1, JMJD2C inh)
Cc1ccc(NS(=O)(=O)c2ccc(-c3coc(C)n3)cc2)c(Br)c1	none | NR2E3 ag confirm inactive | GAL4-VP16 luc inactive
CSCC[C@H](NC(=O)C1CCC(CNC(=O)[C@@H]2CCCN2C(=O)OC(C)(C)C)CC1)C(=O)O (stereo partly specified)	none (no result: NR2E3 ag-1)
Cc1c(Cl)cccc1NC(=O)c1ncn[nH]1	none
COc1ccc(NC(=O)c2sc(=O)n(Cc3cccc(C(F)(F)F)c3)c2C)cc1OC	none (no result: NR2E3 ag-1, JMJD2C inh) | NR2E3 ag confirm 73 | GAL4-VP16 luc inactive
Cc1ccc(S(=O)(=O)c2c(N)n(CCC(C)C)c3nc4ccccc4nc23)cc1	none
c1ccc(CNc2ncnc3ccccc23)cc1	NR2E3 ag-2 80! | NR2E3 ag confirm 72 | GAL4-VP16 luc 71
